# Laboratory results reported in ChEMBL document CHEMBL3576817, “Synthesis and Evaluation of Conjugates of Novel TLR7 Inert Ligands as Self-Adjuvanting Immunopotentiators” (2015).
# Active and inactive are the calls of the source. The rule behind the calls is not given here.
# Assays:
# Mus musculus [1] = species on record: Mus musculus; experiment: Immunostimulatory activity in BALB/c mouse splenocytes assessed as induction of IFN-gamma production at 10 uM after 24 hrs by ELISA in presence of MSA relative to GD2; assay type: functional, Splenocyte
# Summary of the method: (§1)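 Mouse splenocytes were seeded at 1 × 10^6/mL and incubated 24 h with serial dilutions of free ligand or conjugates. Antigen and conjugate concentrations were scaled for conjugation ratio: one-sixth for BSA, one-fifth for OVA and MSA, equal for MG7, one-quarter for thymosin. Supernatant IFN-γ and IL-12 were measured by ELISA and expressed as conjugated/free ligand ratios. Data are triplicates from one of three experiments.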
# Mus musculus [2] = experiment: Immunostimulatory activity in C57BL/6 mouse assessed as increase in IFN-gamma level in serum at 0.18 umol, iv after 2 to 6 hrs by luminex bead microassay in presence of BSA relative to control; assay type: functional, organism-based
# Summary of the method: (§2)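 C57BL/6 mice (n = 5 per group) received 0.18 μmol intravenously. Serum was collected at set times after injection, and IFN-γ and IL-12 were measured by Luminex assay against saline-treated controls. Data are mean ± SEM of two independent experiments.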
# Mus musculus [3] = experiment: Immunostimulatory activity in C57BL/6 mouse assessed as increase in IFN-gamma level in serum at 0.18 umol, iv after 2 to 6 hrs by luminex bead microassay in presence of MSA relative to control; assay type: functional, organism-based; summary of the method: as §2
# Mus musculus [4] = experiment: Immunostimulatory activity in C57BL/6 mouse assessed as increase in IgG2a level in serum at 0.83 nmol, sc administered every 7 days measured up to 30 days by ELISA in presence of BSA; assay type: functional, organism-based
# Summary of the method: (§3)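 Mice were immunized with antigen, free ligand or conjugate, and serum was collected every 7 days from day 0 to day 30. BSA- or OVA-specific IgG1 and IgG2a were measured by ELISA. Data are mean ± SEM of triplicate from one of three independent experiments.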
# [5] = molecular target: T1, Toll-like receptor 7 (Mus musculus) (UniProt P58681); experiment: Agonist activity at TLR7 in mouse BMDM assessed as increase in IL-12 production at 2 uM after 24 hrs by ELISA in presence of MSA
# T1 sequence (whole entry): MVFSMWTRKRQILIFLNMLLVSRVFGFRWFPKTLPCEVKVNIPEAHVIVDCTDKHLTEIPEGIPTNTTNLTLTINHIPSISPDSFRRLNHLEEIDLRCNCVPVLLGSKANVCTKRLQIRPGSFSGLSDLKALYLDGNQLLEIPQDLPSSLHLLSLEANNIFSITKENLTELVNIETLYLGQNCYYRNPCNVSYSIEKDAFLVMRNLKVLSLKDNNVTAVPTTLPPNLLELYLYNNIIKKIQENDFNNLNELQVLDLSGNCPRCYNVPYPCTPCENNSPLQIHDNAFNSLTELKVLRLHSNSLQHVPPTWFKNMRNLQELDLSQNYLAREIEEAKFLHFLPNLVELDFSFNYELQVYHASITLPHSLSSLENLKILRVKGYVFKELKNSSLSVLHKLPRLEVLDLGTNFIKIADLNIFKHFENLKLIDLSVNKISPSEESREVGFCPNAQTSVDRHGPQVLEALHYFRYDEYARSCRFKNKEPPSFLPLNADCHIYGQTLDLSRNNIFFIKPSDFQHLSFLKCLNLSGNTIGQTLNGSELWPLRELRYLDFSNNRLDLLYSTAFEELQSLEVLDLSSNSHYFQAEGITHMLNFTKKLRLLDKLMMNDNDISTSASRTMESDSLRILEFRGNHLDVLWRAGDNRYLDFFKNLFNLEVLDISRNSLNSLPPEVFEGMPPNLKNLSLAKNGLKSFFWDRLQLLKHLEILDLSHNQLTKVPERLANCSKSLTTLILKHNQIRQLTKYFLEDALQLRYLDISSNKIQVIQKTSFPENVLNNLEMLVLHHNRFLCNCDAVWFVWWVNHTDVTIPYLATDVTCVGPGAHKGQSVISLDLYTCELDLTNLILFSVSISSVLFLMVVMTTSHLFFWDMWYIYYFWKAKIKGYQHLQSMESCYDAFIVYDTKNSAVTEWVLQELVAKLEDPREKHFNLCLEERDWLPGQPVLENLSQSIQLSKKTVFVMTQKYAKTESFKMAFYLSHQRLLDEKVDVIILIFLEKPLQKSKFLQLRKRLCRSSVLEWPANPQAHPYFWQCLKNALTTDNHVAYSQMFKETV
# Summary of the method: (§4)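 BMDM from wild-type or TLR7−/− mice were seeded at 1 × 10^6/mL. They were incubated 24 h with 2 μM antigen conjugates, with the free ligand at 10 μM. IL-12 in culture supernatants was measured by ELISA. Data are mean ± SEM of triplicates from one of three independent experiments. Only material with endotoxin <5 EU/mg was used.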
# Mus musculus [6] = experiment: Immunostimulatory activity in C57BL/6 mouse assessed as increase in IgG1 level in serum at 0.83 nmol, sc administered every 7 days measured up to 30 days by ELISA in presence of BSA; assay type: functional, organism-based; summary of the method: as §3
# [7] = molecular target: T1, Toll-like receptor 7 (Mus musculus); experiment: Agonist activity at TLR7 in mouse BMDM assessed as increase in IL-12 production at 2 uM after 24 hrs by ELISA in presence of MG7; summary of the method: as §4
# Mus musculus [8] = species on record: Mus musculus; experiment: Immunostimulatory activity in BALB/c mouse splenocytes assessed as induction of IL-12 production at 10 uM after 24 hrs by ELISA in presence of MG7 relative to GD2; assay type: functional, Splenocyte; summary of the method: as §1
# Mus musculus [9] = species on record: Mus musculus; experiment: Immunostimulatory activity in BALB/c mouse splenocytes assessed as induction of IFN-gamma production at 10 uM after 24 hrs by ELISA in presence of MG7 relative to GD2; assay type: functional, Splenocyte; summary of the method: as §1
# Mus musculus [10] = experiment: Immunostimulatory activity in C57BL/6 mouse assessed as increase in IgG1 level in serum at 5 nmol, sc administered every 7 days measured up to 30 days by ELISA; assay type: functional, organism-based; summary of the method: as §3
# Mus musculus [11] = species on record: Mus musculus; experiment: Immunostimulatory activity in BALB/c mouse splenocytes assessed as induction of IFN-gamma production at 10 uM after 24 hrs by ELISA in presence of OVA relative to GD2; assay type: functional, Splenocyte; summary of the method: as §1
# Mus musculus [12] = experiment: Immunostimulatory activity in C57BL/6 mouse assessed as increase in IgG1 level in serum at 1 nmol, sc administered every 7 days measured up to 30 days by ELISA in presence of OVA; assay type: functional, organism-based; summary of the method: as §3
# Mus musculus [13] = species on record: Mus musculus; experiment: Immunostimulatory activity in BALB/c mouse splenocytes assessed as induction of IFN-gamma production at 10 uM after 24 hrs by ELISA in presence of thymosin relative to GD2; assay type: functional, Splenocyte; summary of the method: as §1
# Mus musculus [14] = experiment: Immunostimulatory activity in C57BL/6 mouse assessed as increase in IFN-gamma level in serum at 0.18 umol, iv after 2 to 6 hrs by luminex bead microassay in presence of MG7 relative to control; assay type: functional, organism-based; summary of the method: as §2
# Mus musculus [15] = experiment: Immunostimulatory activity in C57BL/6 mouse assessed as increase in IFN-gamma level in serum at 0.18 umol, iv after 2 to 48 hrs by luminex bead microassay relative to control; assay type: functional, organism-based; summary of the method: as §2
# Mus musculus [16] = experiment: Immunostimulatory activity in C57BL/6 mouse assessed as increase in IFN-gamma level in serum at 0.18 umol, iv after 2 to 6 hrs by luminex bead microassay in presence of OVA relative to control; assay type: functional, organism-based; summary of the method: as §2
# Mus musculus [17] = species on record: Mus musculus; experiment: Immunostimulatory activity in BALB/c mouse splenocytes assessed as induction of IL-12 production at 10 uM after 24 hrs by ELISA in presence of OVA relative to GD2; assay type: functional, Splenocyte; summary of the method: as §1
# [18] = molecular target: T1, Toll-like receptor 7 (Mus musculus); experiment: Agonist activity at TLR7 in mouse BMDM assessed as increase in IL-12 production at 2 uM after 24 hrs by ELISA in presence of thymosin; summary of the method: as §4
# Mus musculus [19] = experiment: Immunostimulatory activity in C57BL/6 mouse assessed as increase in IFN-gamma level in serum at 0.18 umol, iv after 2 to 6 hrs by luminex bead microassay in presence of thymosin relative to control; assay type: functional, organism-based; summary of the method: as §2
# Mus musculus [20] = species on record: Mus musculus; experiment: Immunostimulatory activity in BALB/c mouse splenocytes assessed as induction of IL-12 production at 10 uM after 24 hrs by ELISA in presence of MSA relative to GD2; assay type: functional, Splenocyte; summary of the method: as §1
# [21] = molecular target: T1, Toll-like receptor 7 (Mus musculus); experiment: Agonist activity at TLR7 in mouse BMDM assessed as increase in IL-12 production at 2 uM after 24 hrs by ELISA in presence of BSA; summary of the method: as §4
# Mus musculus [22] = species on record: Mus musculus; experiment: Immunostimulatory activity in BALB/c mouse splenocytes assessed as induction of IFN-gamma production at 10 uM after 24 hrs by ELISA in presence of BSA relative to GD2; assay type: functional, Splenocyte; summary of the method: as §1
# Mus musculus [23] = experiment: Immunostimulatory activity in C57BL/6 mouse assessed as increase in IgG2a level in serum at 5 nmol, sc administered every 7 days measured up to 30 days by ELISA; assay type: functional, organism-based; summary of the method: as §3
# Mus musculus [24] = species on record: Mus musculus; experiment: Immunostimulatory activity in BALB/c mouse splenocytes assessed as induction of IL-12 production at 10 uM after 24 hrs by ELISA in presence of thymosin relative to GD2; assay type: functional, Splenocyte; summary of the method: as §1
# Mus musculus [25] = species on record: Mus musculus; experiment: Immunostimulatory activity in BALB/c mouse splenocytes assessed as induction of IL-12 production at 10 uM after 24 hrs by ELISA in presence of BSA relative to GD2; assay type: functional, Splenocyte; summary of the method: as §1
# Mus musculus [26] = experiment: Immunostimulatory activity in C57BL/6 mouse assessed as increase in IgG2a level in serum at 1 nmol, sc administered every 7 days measured up to 30 days by ELISA in presence of OVA; assay type: functional, organism-based; summary of the method: as §3
# [27] = molecular target: T1, Toll-like receptor 7 (Mus musculus); experiment: Agonist activity at TLR7 in mouse BMDM assessed as increase in IL-12 production at 2 uM after 24 hrs by ELISA in presence of OVA; summary of the method: as §4
# Mus musculus [28] = species on record: Mus musculus; experiment: Immunostimulatory activity in BALB/c mouse splenocytes assessed as induction of IFN-gamma production at 10 uM after 24 hrs by ELISA relative to GD2; assay type: functional, Splenocyte; summary of the method: as §1
# Mus musculus [29] = experiment: Immunostimulatory activity in C57BL/6 mouse assessed as increase in IFN-gamma level in serum at 0.18 umol, iv at 2 hrs by luminex bead microassay relative to control; assay type: functional, organism-based; summary of the method: as §2
# Mus musculus [30] = species on record: Mus musculus; experiment: Immunostimulatory activity in BALB/c mouse splenocytes assessed as induction of IL-12 production at 10 uM after 24 hrs by ELISA relative to GD2; assay type: functional, Splenocyte; summary of the method: as §1
smiles,measurement,setting,value
COCCOc1nc(N)c2nc(O)n(CCCC(=O)O)c2n1,fold change (FC),Mus musculus [1],575
same,Activity,Mus musculus [2],Active
same,Activity,Mus musculus [3],Active
same,Activity,Mus musculus [4],Active
same,Activity,[5],Active
same,Activity,Mus musculus [6],Active
same,Activity,[7],Active
same,fold change (FC),Mus musculus [8],52
same,fold change (FC),Mus musculus [9],550
same,Activity,Mus musculus [10],inactive
same,fold change (FC),Mus musculus [11],73
same,Activity,Mus musculus [12],Active
same,fold change (FC),Mus musculus [13],1511
same,Activity,Mus musculus [14],Active
same,Activity,Mus musculus [15],inactive
same,Activity,Mus musculus [16],Active
same,fold change (FC),Mus musculus [17],175
same,Activity,[18],Active
same,Activity,Mus musculus [19],Active
same,fold change (FC),Mus musculus [20],42
same,Activity,[21],Active
same,fold change (FC),Mus musculus [22],488
same,Activity,Mus musculus [23],inactive
same,fold change (FC),Mus musculus [24],409
same,fold change (FC),Mus musculus [25],16
same,Activity,Mus musculus [26],Active
same,Activity,[27],Active
COCCOc1nc(N)c2nc(O)n(Cc3ccc(C=O)cc3)c2n1,fold change (FC),Mus musculus [28],524
same,Activity,Mus musculus [29],Active
same,Activity,Mus musculus [15],inactive
same,fold change (FC),Mus musculus [30],61
